From ChEMBL document CHEMBL4689842, “EUbOPEN Chemogenomics Library wave 1” (2021)
Where “and” joins values, the source holds several entries; their conditions need not be identical. Equal entries are not always repeated.

Test system: Fibroblast
Experiment: Multiplex assay against human fibroblast
Assay type: toxicity, cell-based
Outline: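 On a CQ1 microscope at 37°C and 5% CO2, live cells were imaged after compound addition. They had been stained at seeding with Hoechst33342, BioTracker Green Microtubule Cytoskeleton Dye, MitoTracker Red and Annexin V Alexa Fluor 680. CellPathfinder machine-learning gating assigned cells to Hoechst high-intensity objects or normal cells, normal cells to healthy, pyknosed or fragmented nuclei, and pyknosed cells to mitotic or apoptotic. Tubulin, mitochondrial-mass and membrane-permeability phenotypes are per cents of healthy-nucleus cells.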

[1] = 12 h, 1 µM, compound concentration 1 uM, replicate 1
[2] = 12 h, 1 µM, compound concentration 1 uM, replicate 2
[3] = 12 h, 10 µM, compound concentration 10 uM, replicate 1
[4] = 12 h, 10 µM, compound concentration 10 uM, replicate 2
[5] = 24 h, 1 µM, compound concentration 1 uM, replicate 1
[6] = 24 h, 1 µM, compound concentration 1 uM, replicate 2
[7] = 24 h, 10 µM, compound concentration 10 uM, replicate 1
[8] = 24 h, 10 µM, compound concentration 10 uM, replicate 2

SMILES: C=CC(=O)Nc1cc2c(Nc3ccc(F)c(Cl)c3)ncnc2cc1OCCCN1CCOCC1.Cl.Cl [CANERTINIB DIHYDROCHLORIDE]
- Population Apoptotic (%) [1]: 73%
- Population Fragmented Nuclei (%) [1]: 35%
- Population Healthy Nuclei (%) [1]: 53%
- Population Hoechst High Intensity Objects (%) [1]: 29%
- Population Membrane Permeable-Phenotype (%) [1]: 28%
- Population Mitochondria Different-Phenotype (%) [1]: 21%
- Population Mitotic Cells (%) [1]: 26%
- Population Normal (%) [1]: 70%
- Population Pyknosed Nuclei (%) [1]: 10%
- Population Tubulin-Different-Phenotype (%) [1]: 83%
- Total Cell Count [1]: 198
- Population Apoptotic (%) [2]: 100%
- Population Fragmented Nuclei (%) [2]: 58%
- Population Healthy Nuclei (%) [2]: 35%
- Population Hoechst High Intensity Objects (%) [2]: 39%
- Population Membrane Permeable-Phenotype (%) [2]: 20%
- Population Mitochondria Different-Phenotype (%) [2]: 66%
- Population Mitotic Cells (%) [2]: 0%
- Population Normal (%) [2]: 60%
- Population Pyknosed Nuclei (%) [2]: 5%
- Population Tubulin-Different-Phenotype (%) [2]: 91%
- Total Cell Count [2]: 110
- Population Apoptotic (%) [3]: 56%
- Population Fragmented Nuclei (%) [3]: 35%
- Population Healthy Nuclei (%) [3]: 45%
- Population Hoechst High Intensity Objects (%) [3]: 13%
- Population Mitotic Cells (%) [3]: 43%
- Population Normal (%) [3]: 86%
- Population Pyknosed Nuclei (%) [3]: 18%
- Population Tubulin-Different-Phenotype (%) [3]: 20%
- Total Cell Count [3]: 227
- Population Apoptotic (%) [4]: 57%
- Population Fragmented Nuclei (%) [4]: 60%
- Population Healthy Nuclei (%) [4]: 31%
- Population Hoechst High Intensity Objects (%) [4]: 43%
- Population Membrane Permeable-Phenotype (%) [4]: 10%
- Population Mitochondria Different-Phenotype (%) [4]: 10%
- Population Mitotic Cells (%) [4]: 42%
- Population Normal (%) [4]: 56%
- Population Pyknosed Nuclei (%) [4]: 7%
- Population Tubulin-Different-Phenotype (%) [4]: 27%
- Total Cell Count [4]: 160
- Population Apoptotic (%) [5]: 71%
- Population Fragmented Nuclei (%) [5]: 26%
- Population Healthy Nuclei (%) [5]: 38%
- Population Hoechst High Intensity Objects (%) [5]: 41%
- Population Membrane Permeable-Phenotype (%) [5]: 19%
- Population Mitochondria Different-Phenotype (%) [5]: 51%
- Population Mitotic Cells (%) [5]: 28%
- Population Normal (%) [5]: 58%
- Population Pyknosed Nuclei (%) [5]: 35%
- Population Tubulin-Different-Phenotype (%) [5]: 64%
- Total Cell Count [5]: 137
- Population Apoptotic (%) [6]: 100%
- Population Fragmented Nuclei (%) [6]: 59%
- Population Healthy Nuclei (%) [6]: 26%
- Population Hoechst High Intensity Objects (%) [6]: 39%
- Population Membrane Permeable-Phenotype (%) [6]: 23%
- Population Mitochondria Different-Phenotype (%) [6]: 76%
- Population Mitotic Cells (%) [6]: 0%
- Population Normal (%) [6]: 60%
- Population Pyknosed Nuclei (%) [6]: 14%
- Population Tubulin-Different-Phenotype (%) [6]: 61%
- Total Cell Count [6]: 81
- Population Apoptotic (%) [7]: 79%
- Population Fragmented Nuclei (%) [7]: 36%
- Population Healthy Nuclei (%) [7]: 50%
- Population Hoechst High Intensity Objects (%) [7]: 12%
- Population Membrane Permeable-Phenotype (%) [7]: 1%
- Population Mitochondria Different-Phenotype (%) [7]: 10%
- Population Mitotic Cells (%) [7]: 20%
- Population Normal (%) [7]: 87%
- Population Pyknosed Nuclei (%) [7]: 12%
- Population Tubulin-Different-Phenotype (%) [7]: 11%
- Total Cell Count [7]: 220
- Population Apoptotic (%) [8]: 50%
- Population Fragmented Nuclei (%) [8]: 73%
- Population Healthy Nuclei (%) [8]: 20%
- Population Hoechst High Intensity Objects (%) [8]: 44%
- Population Membrane Permeable-Phenotype (%) [8]: 5%
- Population Mitochondria Different-Phenotype (%) [8]: 16%
- Population Mitotic Cells (%) [8]: 50%
- Population Normal (%) [8]: 55%
- Population Pyknosed Nuclei (%) [8]: 6%
- Population Tubulin-Different-Phenotype (%) [8]: 33%
- Total Cell Count [8]: 159

SMILES: O=C(NCCN1CCOCC1)c1ccc2c(c1)C(=O)c1ccc(Nc3ccc(F)c(NC(=O)c4ccccc4)c3)cc1CC2 [FS-694]
- Population Apoptotic (%) [3]: 65% and 38%
- Population Fragmented Nuclei (%) [3]: 35% and 51%
- Population Healthy Nuclei (%) [3]: 49% and 32%
- Population Mitotic Cells (%) [3]: 34% and 61%
- Population Normal (%) [3]: 81% and 29%
- Population Pyknosed Nuclei (%) [3]: 14%
- Population Tubulin-Different-Phenotype (%) [3]: 20% and 24%
- Total Cell Count [3]: 371 and 970
- Population Apoptotic (%) [4]: 72% and 68%
- Population Fragmented Nuclei (%) [4]: 57%
- Population Healthy Nuclei (%) [4]: 27% and 29%
- Population Hoechst High Intensity Objects (%) [4]: 44% and 82%
- Population Membrane Permeable-Phenotype (%) [4]: 21% and 20%
- Population Mitochondria Different-Phenotype (%) [4]: 15% and 0%
- Population Mitotic Cells (%) [4]: 27% and 31%
- Population Pyknosed Nuclei (%) [4]: 15% and 13%
- Population Apoptotic (%) [7]: 44% and 59%
- Population Fragmented Nuclei (%) [7]: 50% and 35%
- Population Healthy Nuclei (%) [7]: 36% and 50%
- Population Membrane Permeable-Phenotype (%) [7]: 8%
- Population Mitochondria Different-Phenotype (%) [7]: 13% and 7%
- Population Mitotic Cells (%) [7]: 55% and 40%
- Population Normal (%) [7]: 34% and 80%
- Population Pyknosed Nuclei (%) [7]: 13% and 14%
- Population Tubulin-Different-Phenotype (%) [7]: 25% and 24%
- Total Cell Count [7]: 927 and 391
- Population Apoptotic (%) [8]: 80% and 55%
- Population Fragmented Nuclei (%) [8]: 43% and 57%
- Population Healthy Nuclei (%) [8]: 40% and 27%
- Population Hoechst High Intensity Objects (%) [8]: 50% and 77%
- Population Membrane Permeable-Phenotype (%) [8]: 16% and 15%
- Population Mitochondria Different-Phenotype (%) [8]: 20% and 0%
- Population Mitotic Cells (%) [8]: 20% and 44%
- Population Normal (%) [8]: 50% and 22%
- Population Pyknosed Nuclei (%) [8]: 16% and 15%
- Population Tubulin-Different-Phenotype (%) [8]: 20% and 9%
